{"source": "ChEMBL document CHEMBL4513216", "about": "“Probing the Open Global Health Chemical Diversity Library for Multistage-Active Starting Points for Next-Generation Antimalarials” (ACS Infect Dis, 2020)"}
{"assay": "Toxicity liver stage against HepG2, at 10uM", "assay_type": "cell-based", "parameters": "test concentration 10 uM, cell line HepG2-A16-CD81EGFP", "details": "human, HepG2-A16-CD81EGFP cells; read-out: INHIBITION", "outline": "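Uninfected HepG2-A16-CD81EGFP cells, 3 × 10^3 per well, 1536-well, plated on prespotted compound at 10 μM final, parasite-free screening media added to match infected plates; puromycin 10 μM positive, DMSO 0.5% negative; run in parallel with 48 h PbLuc assay at 37 °C, 5% CO2; viability by CellTiter-Glo luminescence, normalized to controls.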", "units": {"cytotoxicity at 10 µM": "%"}}
{"smiles": "COc1ccc(CN(Cc2nc(C)no2)C2CCCCC2)cc1OC", "cytotoxicity at 10 µM": -0.0185}
{"smiles": "O=C1CC2(CCN(Cc3ccccn3)C2)CN1c1cncnc1", "note": "(stereo unspecified)", "cytotoxicity at 10 µM": 2.26}
{"smiles": "C=C(C)COc1cccc(C(=O)N2CCC3(CCOCC3)CC2)c1", "cytotoxicity at 10 µM": -47.1}
{"smiles": "CSc1ccc(C(O)CNS(=O)(=O)C2CC2)cc1", "note": "(stereo unspecified)", "cytotoxicity at 10 µM": -0.608}
{"smiles": "Cc1ccc(NC2CCN(C(=O)c3ccc(F)c(C)c3)CC2)nn1", "cytotoxicity at 10 µM": 2.37}
{"smiles": "CCN1CCc2[nH]cnc2C12CCN(c1ccc(Cl)cn1)CC2", "cytotoxicity at 10 µM": 6}
{"smiles": "CNc1nc2c(c(C(=O)N3CCCC3)n1)CN(Cc1nccn1C)CC2", "cytotoxicity at 10 µM": -8.74}
{"smiles": "Cc1nn(C)c(N2CCOCC2)c1CNCC1CCCN1C", "note": "(stereo unspecified)", "cytotoxicity at 10 µM": -1.96}
{"smiles": "CCCc1ncc(C(=O)N2CCOc3ncccc32)s1", "cytotoxicity at 10 µM": 11.6}
{"smiles": "CC(CCc1ccccc1)NC(=O)Nc1cnn(CC(N)=O)c1", "note": "(stereo unspecified)", "cytotoxicity at 10 µM": 1.64}
{"smiles": "Cc1c(S(=O)(=O)NC2CC2)cc2c(C)cc(=O)n3c2c1CCC3", "cytotoxicity at 10 µM": -1.95}
{"smiles": "Cc1cnn(CCNCC(=O)NC(C)c2ccc3c(c2)OCCO3)c1", "note": "(stereo unspecified)", "cytotoxicity at 10 µM": -1.58}
{"smiles": "O=C(C1CCOCC1)N1CC[C@H]2[C@H]1CCN2c1nncs1", "cytotoxicity at 10 µM": -4.78}
{"smiles": "CC(=O)N1CCCC(C(=O)NCCc2csc(-c3ccncc3)n2)C1", "note": "(stereo unspecified)", "cytotoxicity at 10 µM": 5.12}
{"smiles": "CC(C)NC(=O)N1CCCCCC1C1CCN(c2ncccn2)CC1", "note": "(stereo unspecified)", "cytotoxicity at 10 µM": -23.2}
{"smiles": "CC(C)c1nn(C)c(N(C)C)c1CNCc1ccnc(N(C)C)c1", "cytotoxicity at 10 µM": 1.36}
{"smiles": "CC(=O)NCc1nc(Cc2cccc(Cl)c2)nn1C1CCN(C)CC1", "cytotoxicity at 10 µM": -1.12}
{"smiles": "Cc1cc(C(=O)N2CCc3c(CN(C)C)nn(C)c3C2)[nH]n1", "cytotoxicity at 10 µM": -3.25}
{"smiles": "Cc1nc2n(n1)CC(NCc1ccnc(-c3ccccc3)n1)CC2", "note": "(stereo unspecified)", "cytotoxicity at 10 µM": -0.898}
{"smiles": "O=C(O)C1CCN(C(=O)CCn2ccc3cc(Br)ccc32)CC1", "cytotoxicity at 10 µM": 15.5}
{"smiles": "Cc1noc(C)c1CN1CCOC(CNc2cccnn2)C1", "note": "(stereo unspecified)", "cytotoxicity at 10 µM": -19}
{"smiles": "Cc1c(Cl)cccc1S(=O)(=O)N1CCC(S(=O)(=O)c2nncn2C)CC1", "cytotoxicity at 10 µM": 1.06}
{"smiles": "CCc1nc(CN2CCN(C(=O)Cc3c(C)noc3C)CC2)cs1", "cytotoxicity at 10 µM": -0.549}
{"smiles": "O=C(NCC1SCCc2ccccc21)c1cscn1", "note": "(stereo unspecified)", "cytotoxicity at 10 µM": -1.88}
{"smiles": "CCc1nccn1-c1cncc(C2CCCN2Cc2cccnc2)n1", "note": "(stereo unspecified)", "cytotoxicity at 10 µM": 5.82}
{"smiles": "COc1ccc(S(=O)(=O)NC(=O)COc2ccc3c(c2)CCC3)cc1", "cytotoxicity at 10 µM": -6.72}
{"smiles": "COCC(O)CN1CCC(=O)N(Cc2ccccc2)Cc2ccccc21", "note": "(stereo unspecified)", "cytotoxicity at 10 µM": 1.19}
{"smiles": "Cc1cc(N[C@H]2CN(CC(C)(C)N3CCOCC3)C[C@@H]2C2CC2)ncn1", "cytotoxicity at 10 µM": 2.03}
{"smiles": "CC(=O)N1CC(c2ncn(C(C)C)n2)c2cc(C(=O)NC(C)C)ccc21", "note": "(stereo unspecified)", "cytotoxicity at 10 µM": 8.22}
{"smiles": "CN1CCN(C(=O)c2cc3sccc3n2Cc2ccccc2)CC1", "cytotoxicity at 10 µM": 4.38}
{"smiles": "c1ccc(-n2nc(CNC3CCc4ncnn4C3)c3c2CCC3)cc1", "note": "(stereo unspecified)", "cytotoxicity at 10 µM": -12.9}
{"smiles": "Cn1cccc(NC(=O)COc2ccc(Cl)cc2)c1=O", "cytotoxicity at 10 µM": 4.69}
{"smiles": "CN(C)C(=O)Cn1c2c(ccc1=O)CCN(Cc1cnn(C)c1)CC2", "cytotoxicity at 10 µM": 0.886}
{"smiles": "CNC(=O)NC(=O)CCN1CCN(c2nccs2)CC1", "cytotoxicity at 10 µM": -11.1}
{"smiles": "CC(C)c1n[nH]c(C2CN(C(=O)c3cc(C4CC4)on3)CCO2)n1", "note": "(stereo unspecified)", "cytotoxicity at 10 µM": -1.7}
{"smiles": "Cc1ccc2c(n1)N(CCN(C)C)CCN(C(=O)c1ccc[nH]1)C2", "cytotoxicity at 10 µM": 6.59}
{"smiles": "COc1ccc2c(c1)C1(CCNCC1)CC2NC1CC1", "note": "(stereo unspecified)", "cytotoxicity at 10 µM": -117}
{"smiles": "CO[C@@H]1CCN(S(=O)(=O)N(C)C)[C@@H]2CN(Cc3ccncc3)C[C@@H]21", "cytotoxicity at 10 µM": 15.1}
{"smiles": "Cn1nc(Cn2cccc2)c2c1CN(Cc1ccsc1)C2", "cytotoxicity at 10 µM": -133}
{"smiles": "Cc1nonc1CN(C)Cc1cnn(-c2ccc(Cl)cc2)c1", "cytotoxicity at 10 µM": -16.3}
{"smiles": "O=c1ccc(-c2cccs2)nn1CN1CCN(C2CCS(=O)(=O)C2)CC1", "note": "(stereo unspecified)", "cytotoxicity at 10 µM": 9.99}
{"smiles": "NC(=O)c1ccc(NC(=O)N2CCN(c3cccs3)CC2)c(F)c1", "cytotoxicity at 10 µM": 1.97}
{"smiles": "COc1ccc(CN(C)CC(=O)c2ccc3[nH]c(=O)[nH]c3c2)cc1F", "cytotoxicity at 10 µM": 8.51}
{"smiles": "COc1ccc(Cc2ncc3c(n2)CN(C(=O)CN(C)C)C3)cc1", "cytotoxicity at 10 µM": -1.28}
{"smiles": "O=C1[C@H]2CN(Cc3ccco3)C[C@H]2CN1c1cncnc1", "cytotoxicity at 10 µM": -3.64}
{"smiles": "Cc1nc(C(C)NC(=O)NCc2nccn2CC(C)C)cs1", "note": "(stereo unspecified)", "cytotoxicity at 10 µM": -20.7}
{"smiles": "CN1CCN(C(=O)N2CC[C@@](O)(c3ccccc3)[C@H]3CCCC[C@@H]32)CC1", "cytotoxicity at 10 µM": -9.67}
{"smiles": "COC(=O)CCNC(=O)c1ccc(NC(=O)N(C)CC(C)C)cc1", "cytotoxicity at 10 µM": 9.13}
{"smiles": "Oc1cccc(CNCC2CCCO2)c1", "note": "(stereo unspecified)", "cytotoxicity at 10 µM": -1.37}
{"smiles": "O=C(CCCNC(=O)C1CCCO1)Nc1ccc(Cl)cc1", "note": "(stereo unspecified)", "cytotoxicity at 10 µM": 13.2}
{"smiles": "O=C(NCCNc1ncccn1)c1ccc(-c2ccco2)[nH]c1=O", "cytotoxicity at 10 µM": -3.29}
{"smiles": "O=C(O)c1cc(-c2ccncc2)cc(S(=O)(=O)N2CCSCC2)c1", "cytotoxicity at 10 µM": 3.26}
{"smiles": "CS(=O)(=O)N1CC(=O)N(CCCc2ccccc2)CC(O)C1", "note": "(stereo unspecified)", "cytotoxicity at 10 µM": -7.99}
{"smiles": "COc1c(C(=O)NCC2CCCO2)nnn1Cc1ccccc1", "note": "(stereo unspecified)", "cytotoxicity at 10 µM": 7.47}
{"smiles": "CC(=O)c1ccccc1NC(=O)CCN1CCSCC1", "cytotoxicity at 10 µM": -7.88}
{"smiles": "CN(C)CCn1c2c(ccc1=O)CC(NCc1cccnc1)CC2", "note": "(stereo unspecified)", "cytotoxicity at 10 µM": 14.4}
{"smiles": "Cc1nc(C)n(C2CCCN(C(=O)Cc3cccnc3)C2)n1", "note": "(stereo unspecified)", "cytotoxicity at 10 µM": -2.15}
{"smiles": "c1cc(CNCC2CNc3ccnn3C2)cc(OC2CCCC2)n1", "note": "(stereo unspecified)", "cytotoxicity at 10 µM": -3.02}
{"smiles": "COCCn1cnc2ccc(NC(=O)c3c(C)noc3C)cc2c1=O", "cytotoxicity at 10 µM": 4.13}
{"smiles": "Cc1cncc(C(=O)N2CCCC(O)(CO)C2)c1", "note": "(stereo unspecified)", "cytotoxicity at 10 µM": 2.09}
{"smiles": "COCCN1CCc2cc(C(=O)N(C)C)c(NCC3CC3)nc2CC1", "cytotoxicity at 10 µM": 4.44}
{"smiles": "Cc1nc(CN2C[C@@H]3CN(c4ncccn4)C[C@@H]3C2=O)cs1", "cytotoxicity at 10 µM": 5.16}
{"smiles": "Cc1ccc(C2(O)CCN(C(=O)c3cccc(S(C)(=O)=O)c3)CC2)nc1", "cytotoxicity at 10 µM": -5.3}
{"smiles": "CCSCCC(C)N(C)C(=O)c1ccc2nncn2c1", "note": "(stereo unspecified)", "cytotoxicity at 10 µM": -5.4}
{"smiles": "COc1c(Br)c(CC2CC(CO)=NO2)c(Br)c2c1OCO2", "note": "(stereo unspecified)", "cytotoxicity at 10 µM": 6.97}
{"smiles": "Cn1cc(NC(=O)c2ccccn2)cc(Br)c1=O", "cytotoxicity at 10 µM": -12.8}
{"smiles": "CCOc1ccccc1-n1c(C2CC(=O)N(C)C2)n[nH]c1=O", "note": "(stereo unspecified)", "cytotoxicity at 10 µM": 2.48}
{"smiles": "CC(C#N)CN(C)C(=O)CCNC(=O)OCC(F)(F)F", "note": "(stereo unspecified)", "cytotoxicity at 10 µM": 3.89}
{"smiles": "CC(C)NC(=O)CCNC(=O)c1cc(Br)cn1C(C)C", "cytotoxicity at 10 µM": 4.33}
{"smiles": "O=C(Cc1ccccc1)NCc1ccc(-c2ccccc2C(=O)O)cn1", "cytotoxicity at 10 µM": -11.5}
{"smiles": "O=C(CCNc1ncccn1)NCCOc1ccc2c(c1)CCC2", "cytotoxicity at 10 µM": -4.54}
{"smiles": "CCNc1nc(C)c(C(=O)N2CCN(c3ncccc3C)CC2)s1", "cytotoxicity at 10 µM": 3.77}
{"smiles": "CN(Cc1ccncc1)C1COC2(CCN(Cc3cccs3)CC2)C1", "note": "(stereo unspecified)", "cytotoxicity at 10 µM": -0.931}
{"smiles": "CCCN1CCN(C(=O)c2cccnc2-n2cncn2)CC1", "cytotoxicity at 10 µM": 5.28}
{"smiles": "CCS(=O)(=O)N1CCn2cc(CN(C)Cc3ccco3)nc2C1", "cytotoxicity at 10 µM": -74.4}
{"smiles": "Cc1ccc(N2CCCC(NCc3cccc4c3OCCO4)C2)nn1", "note": "(stereo unspecified)", "cytotoxicity at 10 µM": -1.69}
{"smiles": "Cc1ccc(CN2CCN(Cc3ccncc3)[C@@H]3CS(=O)(=O)C[C@@H]32)cc1", "cytotoxicity at 10 µM": 6.86}
{"smiles": "Cc1cc(SC(C)(C)C)ccc1NCC(=O)NC(N)=O", "cytotoxicity at 10 µM": -17.1}
{"smiles": "Cc1nn(C)cc1C1=NS(=O)(=O)N(C)C(C(=O)Nc2ccc(Cl)cc2)=C1", "cytotoxicity at 10 µM": 7.9}
{"smiles": "Cc1nc(CN2CCCN(C(=O)c3c(C)noc3C)CC2)cs1", "cytotoxicity at 10 µM": -2.87}
{"smiles": "Cc1cnc(C)c(Oc2ccc(CN3CCCC3)cc2Cl)n1", "cytotoxicity at 10 µM": -1.37}
